Columns and labels:
[1] = biological target: T1, Phosphatidylinositol 4-kinase, PI4K (Homo sapiens, UniProt Q9BTU6+Q8TCG2+Q9UBF8+P42356); type: protein assay
[2] = biological target: T1, Phosphatidylinositol 4-kinase, PI4K; test: Binding affinity (Ki) against human phosphatidylinositol 4-kinase; type: protein assay
Method in brief: (§1)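 Human erythrocyte plasma membranes (0.36 mg protein) were incubated with PI (0.12 mM, [2-3H]PI tracer), ATP at 100 µM, ouabain, vanadate, DTT, 0.6% Triton X-100, MgCl2, EGTA, KCl/NaCl and HEPES pH 7.4 for 10 min at 30 °C. Lipids were extracted and deacylated, and the aqueous phase collected. Compounds were screened at 500 µM, then IC50 fitted from single dose-response curves. Ki = IC50/(1+[S]/Km), with ATP Km 221.5 µM.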

[3] = Vmax value was determined; type: ADME
[4] = test system: Nc1ncnc2c1ncn2[C@@H]1O[C@H](CO)[C@@H](O)[C@H]1O; test: (§2) Inhibition of Phosphatidylinositol 4-kinase at the ATP binding site; type: protein assay; settings: Homo sapiens
Method in brief: as §1

[5] = test system: c1ccc(CNc2ncnc3[nH]cnc23)cc1; test: as §2; type: protein assay; settings: Homo sapiens
Method in brief: as §1

Nc1[nH]cnc2ncnc1-2 = test: as §2; type: protein assay; settings: Homo sapiens
Method in brief: as §1

CCn1cnc2c(N)ncnc21 = test: as §2; type: protein assay; settings: Homo sapiens
Method in brief: as §1

Nc1ncnc2c1ncn2C1CCCO1 = test: as §2; type: protein assay; settings: Homo sapiens
Method in brief: as §1

| Compound | IC50 [1] | Ki [2] | other results |
| --- | --- | --- | --- |
| CN(C)c1ncnc2nc[nH]c12 [DIMETHYLADENINE] | 218 µM | 150.2 µM |  |
| Nc1ncnc2scnc12 | 116.9 µM | 80.6 µM |  |
| Nc1ncnc2c1ncn2[C@@H]1O[C@H](COP(=O)(O)OP(=O)(O)O)[C@@H](O)[C@H]1O [ADENOSINE DIPHOSPHATE] | 145.3 µM | 100.1 µM |  |
| Nc1ncnc2c1ncn2C1CCCCCC1 | 7.2 µM | 5 µM |  |
| Cc1ccccc1-n1cnc2c(N)ncnc21 | 23.6 µM | 16.5 µM |  |
| Nc1ncnc2[nH]ncc12 | 144.9 µM | 99.9 µM |  |
| Nc1ncnc2c1cnn2-c1ccccc1 | 16.1 µM | 11 µM |  |
| Nc1[nH]cnc2nc(-c3cccc4ccccc34)nc1-2 | 129.8 µM | 89.5 µM |  |
| CC(C)(C)Cn1cnc2c(N)ncnc21 | 12.8 µM | 9 µM |  |
| Cn1cnc2c(N)ncnc21 | 161 µM | 110.9 µM |  |
| Cl.Nc1ncnc2nc[nH]c12 | 182.6 µM | 85.8 µM | Vmax [3]: 22800 c.p.m. |
| CC(C)(C)c1ccc(-n2cnc3c(N)ncnc32)cc1 | 46.1 µM | 31.7 µM |  |
| Cl.Nc1ncnc2nc(Br)[nH]c12 | 215.3 µM | 148.4 µM |  |
| Cn1c(-c2ccccc2)nc2c(N)ncnc21 | 34.9 µM | 24.1 µM |  |
| Nc1ncnc2c1ncn2-c1ccc(Cl)cc1 | 41.1 µM | 28.2 µM |  |
| Nc1ncnc2c1ncn2[C@@H]1O[C@H](CO)[C@@H](O)[C@H]1O [ADENOSINE] | 30.3 µM | 19.2 µM | Vmax [3]: 31400 c.p.m. |
| Nc1ncnc2c1ncn2-c1ccccc1 | 15.4 µM | 10.3 µM |  |
| COc1cccc(-n2cnc3c(N)ncnc32)c1 | 22.9 µM | 15.8 µM |  |
| Nc1ncnc2c1nc1n2CCCC1 | 52.4 µM | 35.8 µM |  |
| Cc1nc2[nH]cnc(N)c-2n1 | 195.4 µM | 134.3 µM |  |
| CC1(n2cnc3c(N)ncnc32)CCCCC1 | 7.2 µM | 5 µM |  |
| CCCCCc1nc2c(N)ncnc2n1CCCCC | 126.5 µM |  |  |
| Nc1ncnc2c1ncn2-c1cccc2ccccc12 | 78.8 µM | 54.4 µM |  |
| CCn1cnc2c(N)ncnc21 | 32.4 µM | 25.5 µM | Vmax [3]: 20800 c.p.m. |
| Nc1ncnc2[nH]c(-c3ccccc3)nc12 | 48.8 µM | 33.6 µM |  |
| CCCCCc1nc2c(N)ncnc2n1-c1ccccc1 | 51.9 µM | 35.8 µM |  |
| CC(C)n1cnc2c(N)ncnc21 | 14.9 µM | 10.3 µM |  |

| Compound | IC50 [1] | Ki [2] | other results |
| --- | --- | --- | --- |
| Nc1ncnc2c1ncn2C1O[C@H](CI)[C@@H](O)[C@H]1O (stereo partly drawn) | 23.1 µM | 15.9 µM |  |
| Cc1nc2c(N)ncnc2n1-c1ccccc1 | 16.4 µM | 11 µM |  |
| Cn1ncc2c(N)ncnc21 | 82.5 µM | 56.8 µM |  |
| CCCCCc1nc2[nH]cnc(N)c-2n1 | 68.9 µM | 47.5 µM |  |
| CC(C)(C)n1cnc2c(N)ncnc21 | 10.2 µM | 6.9 µM |  |
| Nc1ncnc2c1ncn2-c1cccc(F)c1 | 25.6 µM | 17.9 µM |  |
| CCC(CC)(CC)n1cnc2c(N)ncnc21 | 134.1 µM | 93.7 µM |  |
| Nc1ncnc2c1ncn2C1CCCC1 | 8.7 µM | 6 µM |  |
| Nc1[nH]cnc2nc(-c3ccccn3)nc1-2 | 75.6 µM | 52.3 µM |  |
| Nc1ncnc2cc3ccccc3cc12 | 33 µM | 22.7 µM |  |
| CC1(C)O[C@@H]2[C@H](O1)[C@@H](CO)O[C@H]2n1cnc2c(N)ncnc21 | 12.1 µM | 8.4 µM |  |
| Nc1ncnc2c1ncn2-c1cccnc1 | 46.2 µM | 31.8 µM |  |
| Phosphatidylinositol 4-kinase, PI4K (Homo sapiens) (from UniProt Q9BTU6+Q8TCG2+Q9UBF8+P42356) |  |  | Km [4]: 179 µM; Km [5]: 239 µM; Km (Nc1[nH]cnc2ncnc1-2): 297 µM; Km (CCn1cnc2c(N)ncnc21): 257 µM; Km (Nc1ncnc2c1ncn2C1CCCO1): 262 µM |
| Cl.Nc1[nH]cnc2nc(NCc3ccccc3)nc1-2 | 133 µM | 91.7 µM |  |
| c1ccc(CNc2ncnc3nc[nH]c23)cc1 [6-BENZYLAMINOPURINE] | 240.4 µM | 199 µM | Vmax [3]: 25800 c.p.m. |
| Nc1nc(N)c2[nH]c(-c3ccccc3)nc2n1 | 199.5 µM | 137.7 µM |  |
| COc1ccc(-n2cnc3c(N)ncnc32)cc1 | 21.9 µM | 15.2 µM |  |
| Nc1nc2ncnc-2c[nH]1 [2-AMINOPURINE] | 341.6 µM | 235.4 µM |  |
| Nc1ncnc2c1ncn2-c1ccccc1F | 11.9 µM | 8.3 µM |  |
| Nc1ncnc2c1ncn2Cc1ccccc1 [9-BENZYL-9H-ADENINE] | 84.4 µM | 57.9 µM |  |
| Nc1ncnc2c1ncn2C12CC3CC(CC(C3)C1)C2 | 6 µM | 4.1 µM |  |
| Nc1nc(N)c2nc[nH]c2n1.O=S(=O)(O)O | 146.8 µM | 101.2 µM |  |
| Nc1ncnc2ccccc12 [4-AMINOQUINAZOLINE] | 91.7 µM | 63.4 µM |  |
| Nc1ncnc2c1nc(-c1ccccc1)n2-c1ccccc1 | 16.4 µM | 11 µM |  |
| Nc1ncnc2c1ncn2C1CCCO1 (stereo not drawn) | 28.2 µM | 21.2 µM | Vmax [3]: 25800 c.p.m. |
| Nc1ncnc2c1ncn2C1CCCCC1 | 6 µM | 3.7 µM |  |
